From ChEMBL document CHEMBL4400568, “The design of 1,4-naphthoquinone derivatives and mechanisms underlying apoptosis induction through ROS-dependent MAPK/Akt/STAT3 pathways in human lung cancer cells” (Bioorg Med Chem, 2019)
The source made the active and inactive calls. The calls are words filed in the database; no cut-off is given here.

How the values were obtained:
A549 [1] = assay: Induction of ROS generation in human A549 cells assessed as intracellular ROS level at 3 uM after 12 hrs by DCFH-DA staining-based flow cytometric analysis (reference value: 51.8%); assay type: functional
Method in brief: (§1)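 A549 cells loaded with DCFH-DA (10 μM per legend) for 30 min, then exposed to 3 μM at 37°C for 3, 6, 12 or 24 h. After two PBS washes, intracellular fluorescence is quantified by flow cytometry. Three independent experiments, mean ± SD.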

A549 [2] = assay: Cell cycle arrest in human A549 cells assessed as decrease in cyclinD1/E levels at 3 uM by Western blot analysis; assay type: functional, cell-based; details: TDE = time-dependent effect
Method in brief: (§2)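 A549 cells exposed to 3 μM for 3, 6, 12 or 24 h; where NAC is used, 10 mM NAC is added 30 min before 24 h treatment. Lysate protein (30 μg) is run on 12% SDS-PAGE, blotted to nitrocellulose, blocked in 5% milk, primary antibody overnight at 4°C, then HRP anti-IgG. β-actin loading control; densitometry; three independent experiments, mean ± SD.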

A549 [3] = assay: Induction of apoptosis in human A549 cells assessed as early apoptotic cells at 3 uM in presence of NAC by Annexin V-FITC/propidium iodide staining-based flow cytometric analysis (reference value: 5.31%); assay type: functional
[4] = target: RAC-alpha serine/threonine-protein kinase (Homo sapiens) (UniProt P31749); assay: Inhibition of AKT phosphorylation in human A549 cells at 3 uM measured after 24 hrs in presence of NAC by Western blot analysis; assay type: cell-based
Sequence of RAC-alpha serine/threonine-protein kinase (Homo sapiens) (P31749 whole entry): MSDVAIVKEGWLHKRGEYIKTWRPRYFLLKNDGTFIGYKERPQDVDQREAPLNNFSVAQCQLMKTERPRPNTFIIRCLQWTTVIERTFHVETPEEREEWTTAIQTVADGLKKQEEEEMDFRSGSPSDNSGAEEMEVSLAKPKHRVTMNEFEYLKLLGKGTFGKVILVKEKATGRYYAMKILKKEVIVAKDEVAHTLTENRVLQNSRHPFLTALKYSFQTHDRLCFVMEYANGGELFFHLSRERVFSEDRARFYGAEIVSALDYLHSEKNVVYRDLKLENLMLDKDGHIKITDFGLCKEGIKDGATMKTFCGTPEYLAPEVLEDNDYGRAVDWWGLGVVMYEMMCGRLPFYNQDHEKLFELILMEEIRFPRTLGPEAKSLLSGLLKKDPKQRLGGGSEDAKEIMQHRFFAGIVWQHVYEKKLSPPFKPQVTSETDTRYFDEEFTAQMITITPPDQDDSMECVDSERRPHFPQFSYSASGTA
Method in brief: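 A549 cells pretreated with 10 mM NAC for 30 min, then exposed to compound for 24 h. Lysate protein (30 μg) resolved on 12% SDS-PAGE and transferred to nitrocellulose. Probed with primary antibodies overnight at 4°C, then HRP secondary. Band densities from three independent experiments, mean ± SD.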

[5] = target: RAC-alpha serine/threonine-protein kinase (Homo sapiens) (UniProt P31749); assay: Modulation of AKT in human A549 cells assessed as decrease in CDK6 levels measured after 24 hrs in presence of Akt inhibitor-LY10249 by Western blot analysis; assay type: cell-based
Method in brief: (§3)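 A549 cells pre-incubated for 30 min with 12.1 μM kinase inhibitor: SB203580 (p38), SP600125 (JNK), FR180204 (ERK) or LY10249 (Akt). Compound treatment followed for 24 h. Lysates (30 μg protein) analysed by 12% SDS-PAGE and nitrocellulose immunoblot with HRP detection. Three independent experiments, mean ± SD.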

A549 [6] = assay: Cell cycle arrest in human A549 cells assessed as accumulation of cells at S phase at 3 uM after 6 hrs by propidium iodide staining-based flow cytometric analysis (reference value: 13.85%); assay type: functional
A549 [7] = assay: Cell cycle arrest in human A549 cells assessed as accumulation of cells at G2 phase at 3 uM after 3 hrs by propidium iodide staining-based flow cytometric analysis (reference value: 24.02%); assay type: functional
A549 [8] = assay: Induction of apoptosis in human A549 cells assessed as cell shrinkage at 3 uM by Annexin V-FITC/propidium iodide staining-based flow cytometric analysis; assay type: functional; details: TDE = time-dependent effect
A549 [9] = assay: Induction of ROS generation in human A549 cells assessed as intracellular ROS level at 3 uM after 6 hrs by DCFH-DA staining-based flow cytometric analysis (reference value: 51.8%); assay type: functional; method in brief: as §1
[10] = target: RAC-alpha serine/threonine-protein kinase (Homo sapiens) (UniProt P31749); assay: Modulation of AKT in human A549 cells assessed as decrease in cyclinD1 levels measured after 24 hrs in presence of Akt inhibitor-LY10249 by Western blot analysis; assay type: cell-based; method in brief: as §3
A549 [11] = assay: Induction of apoptosis in human A549 cells assessed as increase in cleaved PARP at 3 uM measured after 24 hrs in presence of NAC by Western blot analysis; assay type: functional, cell-based; method in brief: as §2
[12] = Cytotoxicity against HEK293A cells assessed as reduction in cell viability after 24 hrs by MTT assay; assay type: cell-based; details: human, hek293-a
Method in brief: (§4)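 Log-phase cells seeded at 1 × 10⁴ per well. Lung cancer lines (A549, NCI-H23, NCI-H460) and normal lines (IMR-90, QSG-7701, HEK-293A) each exposed to 1, 3, 10, 30 and 100 μM for 24 h. MTT (5 mg/mL stock) added for 2 h at 37°C, formazan dissolved in DMSO, absorbance read at 490 nm. Three independent experiments, mean ± SD.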

A549 [13] = assay: Induction of apoptosis in human A549 cells at 3 uM by Annexin V-FITC/propidium iodide staining-based flow cytometric analysis; assay type: functional, cell-based; details: TDE = time-dependent effect
Method in brief: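 A549 cells seeded at 1 × 10⁵ cells/well, exposed to 3 μM for 3, 6, 12 and 24 h. Then incubated in binding buffer and stained with Annexin V-FITC and PI for 20 min in the dark. Apoptotic cells were scored by fluorescence microscopy and flow cytometry. Three independent experiments, mean ± SD.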

A549 [14] = assay: Cell cycle arrest in human A549 cells assessed as accumulation of cells at G1 phase at 3 uM after 3 hrs by propidium iodide staining-based flow cytometric analysis (reference value: 57.65%); assay type: functional
A549 [15] = assay: Induction of apoptosis in human A549 cells assessed as early apoptotic cells at 3 uM after 24 hrs by Annexin V-FITC/propidium iodide staining-based flow cytometric analysis (reference value: 2.73%); assay type: functional
A549 [16] = assay: Inhibition of ERK phosphorylation in human A549 cells at 3 uM after 3 to 24 hrs by Western blot analysis; assay type: cell-based
Method in brief: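 A549 cells exposed to 3 μM for 3, 6, 12 or 24 h. Lysate protein (30 μg) run on 12% SDS-PAGE and blotted to nitrocellulose. Membranes blocked in 5% skim milk, primary antibodies at 4°C overnight, then HRP anti-IgG secondary for 1 h at room temperature. β-actin was the internal control. Bands quantified by densitometry; three independent experiments, mean ± SD.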

[17] = target: MAP kinase p38 (Homo sapiens) (UniProt O15264+Q15759+Q16539+P53778); assay: Activation of p38 phosphorylation in human A549 cells at 3 uM after 3 to 24 hrs by Western blot analysis; assay type: cell-based; method in brief: as §2
A549 [18] = assay: Induction of apoptosis in human A549 cells assessed as increase in cleaved PARP expression at 3 uM by Western blot analysis; assay type: functional, cell-based; details: TDE = time-dependent effect; method in brief: as §2
A549 [19] = assay: Cell cycle arrest in human A549 cells assessed as accumulation of cells at S phase at 3 uM after 24 hrs by propidium iodide staining-based flow cytometric analysis (reference value: 13.85%); assay type: functional
NCI-H23 = assay: Cytotoxicity against human NCI-H23 cells assessed as reduction in cell viability after 24 hrs by MTT assay; assay type: functional, cell-based; method in brief: as §4
A549 [20] = assay: Cell cycle arrest in human A549 cells assessed as accumulation of cells at G1 phase at 3 uM after 12 hrs by propidium iodide staining-based flow cytometric analysis (reference value: 57.65%); assay type: functional
A549 [21] = assay: Cell cycle arrest in human A549 cells assessed as accumulation of cells at G2 phase at 3 uM after 24 hrs by propidium iodide staining-based flow cytometric analysis (reference value: 24.02%); assay type: functional
A549 [22] = assay: Cell cycle arrest in human A549 cells assessed as accumulation of cells at G2 phase at 3 uM after 6 hrs by propidium iodide staining-based flow cytometric analysis (reference value: 24.02%); assay type: functional
A549 [23] = assay: Induction of apoptosis in human A549 cells assessed as late apoptotic cells at 3 uM after 12 hrs by Annexin V-FITC/propidium iodide staining-based flow cytometric analysis (reference value: 4.52%); assay type: functional

Row | inhibition [4] | Activity [5] | Activity [10] | Activity [17] | Compound | Activity (A549 [1]) | Activity (A549 [2]) | Activity (A549 [3]) | Activity (A549 [6]) | Activity (A549 [7]) | Activity (A549 [8]) | Activity (A549 [9]) | Activity (A549 [11]) | Activity [12] | Activity (A549 [13]) | Activity (A549 [14]) | Activity (A549 [15]) | inhibition (A549 [16]) | Activity (A549 [18]) | Activity (A549 [19]) | Activity (NCI-H23) | other results
1 | inactive | Active | Active | Active | CCCS(=O)(=O)C12OC1C(=O)c1c(OC)ccc(OC)c1C2=O (stereo not drawn) | 68.59% | Tde | 17.94% | 10.31% | 23.47% | Tde | 60.04% | inactive | Non-Toxic | Tde | 60.85% | 48.76% | Active | Tde | 7.41% | Active | Activity (A549 [20]): 69%; Activity (A549 [21]): 17.13%; Activity (A549 [22]): 18.26%; Activity (A549 [23]): 0.2%
2 | inactive | Active | Active | Active | CCCCCCCCCS(=O)(=O)C12OC1C(=O)c1c(OC)ccc(OC)c1C2=O (stereo not drawn) | 62.75% | Tde | 15.06% | 8.44% | 26.58% | Tde | 59.58% | inactive | Non-Toxic | Tde | 61.21% | 24.66 - 30.02% | Active | Tde | 6.03% | Active | Activity (A549 [20]): 68.84%; Activity (A549 [21]): 19.84%; Activity (A549 [22]): 22.02%; Activity (A549 [23]): 7.87%
